Source: ChEMBL document CHEMBL4033712, “Synthesis and biological evaluation of new C-12(α/β)-(N-) sulfamoyl-phenylamino-14-deoxy-andrographolide derivatives as potent anti-cancer agents” (Bioorg Med Chem Lett, 2017)

What was measured:
Type in all cases: functional
[1] = test system: MOLT-4; assay: Growth inhibition of human MOLT4 cells incubated for 48 hrs by sulforhodamine B assay; conditions: MOLT-4, 48 h
How it was run: (§1)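 NCI-60 five-dose screen at 0.01, 0.1, 1, 10 and 100 µM, 48 h incubation, sulforhodamine B end point. GI50 (50% decrease in net growth), TGI (total growth inhibition) and LC50 (net 50% loss of initial cells) taken from log concentration versus % growth inhibition curves.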

[2] = test system: A549; assay: Growth inhibition of human A549/ATCC cells incubated for 48 hrs by sulforhodamine B assay; conditions: A549, 48 h; how it was run: as §1
[3] = test system: HOP-62; assay: Growth inhibition of human HOP62 cells incubated for 48 hrs by sulforhodamine B assay; conditions: HOP-62, 48 h; how it was run: as §1
[4] = test system: HOP-92; assay: Growth inhibition of human HOP92 cells incubated for 48 hrs by sulforhodamine B assay; conditions: HOP-92, 48 h; how it was run: as §1
[5] = test system: NCI-H226; assay: Growth inhibition of human NCI-H226 cells incubated for 48 hrs by sulforhodamine B assay; conditions: NCI-H226, 48 h; how it was run: as §1
[6] = test system: NCI-H23; assay: Growth inhibition of human NCI-H23 cells incubated for 48 hrs by sulforhodamine B assay; conditions: NCI-H23, 48 h; how it was run: as §1
[7] = test system: NCI-H322M; assay: Growth inhibition of human NCI-H322M cells incubated for 48 hrs by sulforhodamine B assay; how it was run: as §1
[8] = test system: NCI-H460; assay: Growth inhibition of human NCI-H460 cells incubated for 48 hrs by sulforhodamine B assay; conditions: NCI-H460, 48 h; how it was run: as §1
[9] = test system: NCI-H522; assay: Growth inhibition of human NCI-H522 cells incubated for 48 hrs by sulforhodamine B assay; conditions: NCI-H522, 48 h; how it was run: as §1
[10] = test system: COLO 205; assay: Growth inhibition of human COLO205 cells incubated for 48 hrs by sulforhodamine B assay; conditions: COLO 205, 48 h; how it was run: as §1
[11] = test system: HT-29; assay: Growth inhibition of human HT-29 cells incubated for 48 hrs by sulforhodamine B assay; conditions: HT-29, 48 h; how it was run: as §1
[12] = test system: SF-268; assay: Growth inhibition of human SF268 cells incubated for 48 hrs by sulforhodamine B assay; conditions: SF-268, 48 h
How it was run: (§2)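 NCI 60 human tumour cell line panel, five-dose study at 0.01, 0.1, 1, 10 and 100 µM, 48 h incubation. Sulforhodamine B protein-binding dye end point. GI50 (50% decrease in net cell growth), TGI (total growth inhibition) and LC50 (net 50% loss of initial cells) read from log concentration versus % growth inhibition curves.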

[13] = test system: U-251; assay: Growth inhibition of human U251 cells incubated for 48 hrs by sulforhodamine B assay; conditions: U-251, 48 h; how it was run: as §2
[14] = test system: SK-MEL-28; assay: Growth inhibition of human SK-MEL-28 cells incubated for 48 hrs by sulforhodamine B assay; conditions: SK-MEL-28, 48 h; how it was run: as §2
[15] = test system: UACC-257; assay: Growth inhibition of human UACC257 cells incubated for 48 hrs by sulforhodamine B assay; conditions: UACC-257, 48 h; how it was run: as §2
[16] = test system: IGROV-1; assay: Growth inhibition of human IGROV1 cells incubated for 48 hrs by sulforhodamine B assay; conditions: IGROV-1, 48 h; how it was run: as §1
[17] = test system: OVCAR-3; assay: Growth inhibition of human OVCAR3 cells incubated for 48 hrs by sulforhodamine B assay; conditions: OVCAR-3, 48 h; how it was run: as §1
[18] = test system: OVCAR-4; assay: Growth inhibition of human OVCAR4 cells incubated for 48 hrs by sulforhodamine B assay; conditions: OVCAR-4, 48 h; how it was run: as §1
[19] = test system: OVCAR-5; assay: Growth inhibition of human OVCAR5 cells incubated for 48 hrs by sulforhodamine B assay; conditions: OVCAR-5, 48 h; how it was run: as §1
[20] = test system: NCI/ADR-RES; assay: Growth inhibition of human NCI/ADR-RES cells incubated for 48 hrs by sulforhodamine B assay; how it was run: as §1
[21] = test system: SK-OV-3; assay: Growth inhibition of human SKOV3 cells incubated for 48 hrs by sulforhodamine B assay; conditions: SK-OV-3, 48 h; how it was run: as §2
[22] = test system: 786-0; assay: Growth inhibition of human 786-0 cells incubated for 48 hrs by sulforhodamine B assay; conditions: 786-0, 48 h; how it was run: as §1
[23] = test system: TK-10; assay: Growth inhibition of human TK10 cells incubated for 48 hrs by sulforhodamine B assay; conditions: TK-10, 48 h; how it was run: as §2
[24] = test system: UO-31; assay: Growth inhibition of human UO31 cells incubated for 48 hrs by sulforhodamine B assay; conditions: UO-31, 48 h; how it was run: as §2
[25] = test system: Hs-578T; assay: Growth inhibition of human Hs 578T cells incubated for 48 hrs by sulforhodamine B assay; how it was run: as §1
[26] = test system: MDA-MB-468; assay: Growth inhibition of human MDA-MB-468 cells incubated for 48 hrs by sulforhodamine B assay; conditions: MDA-MB-468, 48 h; how it was run: as §1
[27] = test system: HOP-92; assay: Anticancer activity against human HOP92 cells assessed as cell growth at 10 uM after 48 hrs by sulforhodamine B assay relative to control; conditions: HOP-92, 48 h, read-out: Activity
How it was run: (§3)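 Single-dose NCI-60 panel screen: compound added at 10 µM and the culture incubated 48 h. The end point was read by protein staining with sulforhodamine B. The value is percent growth of treated cells relative to untreated control cells, reported as a mean graph across the panel.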

[28] = test system: SNB-19; assay: Anticancer activity against human SNB19 cells assessed as cell growth at 10 uM after 48 hrs by sulforhodamine B assay relative to control; conditions: SNB-19, 48 h, read-out: Activity; how it was run: as §3
[29] = read-out: LC50 (the source's name)

Structure (SMILES): C=C1CC[C@@H]2[C@](C)(COC(C)=O)[C@H](OC(C)=O)CC[C@@]2(C)[C@H]1CC(Nc1ccc(S(=O)(=O)Nc2nccs2)cc1)C1=CCOC1=O (stereo not given in full)
- GI50 [1]: 3.68 µM
- TGI [1]: 73.2 µM
- CC50 [1, 29]: > 100 µM
- GI50 [2]: 3.67 µM
- TGI [2]: 11.2 µM
- CC50 [2, 29]: 40.4 µM
- GI50 [3]: 13.8 µM
- TGI [3]: 27.5 µM
- CC50 [3, 29]: 54.7 µM
- GI50 [4]: 12.4 µM
- TGI [4]: 25.3 µM
- CC50 [4, 29]: 52 µM
- GI50 [5]: 2.36 µM
- TGI [5]: 5.37 µM
- CC50 [5, 29]: > 100 µM
- GI50 [6]: 10 µM
- TGI [6]: 24.8 µM
- CC50 [6, 29]: 61.6 µM
- GI50 [7]: 12 µM
- TGI [7]: 24.9 µM
- CC50 [7, 29]: 51.6 µM
- GI50 [8]: 10.7 µM
- TGI [8]: 25.3 µM
- CC50 [8, 29]: 59.9 µM
- GI50 [9]: 1.72 µM
- TGI [9]: 4.32 µM
- CC50 [9, 29]: 21.2 µM
- GI50 [10]: 3.14 µM
- TGI [10]: 10.5 µM
- CC50 [10, 29]: 48.9 µM
- GI50 [11]: 2.17 µM
- TGI [11]: 4.7 µM
- CC50 [11, 29]: 15.8 µM
- GI50 [12]: 11.3 µM
- TGI [12]: 25.9 µM
- CC50 [12, 29]: 59.1 µM
- GI50 [13]: 1.86 µM
- TGI [13]: 3.5 µM
- CC50 [13, 29]: 6.57 µM
- GI50 [14]: 3.95 µM
- LC50 (50% net cell kill) [14]: 41.8 µM
- TGI [14]: 15.1 µM
- GI50 [15]: 2.55 µM
- TGI [15]: 5.61 µM
- CC50 [15, 29]: 17.2 µM
- GI50 [16]: 4.54 µM
- TGI [16]: 17.1 µM
- CC50 [16, 29]: 47.5 µM
- GI50 [17]: 1.88 µM
- TGI [17]: 3.64 µM
- CC50 [17, 29]: 7.06 µM
- GI50 [18]: 4.53 µM
- LC50 [18]: 43.9 µM
- TGI [18]: 17.7 µM
- GI50 [19]: 4.82 µM
- LC50 (concentration causing net 50% loss of initial cells) [19]: 46.9 µM
- TGI [19]: 17.6 µM
- GI50 [20]: 2.97 µM
- LC50 (concentration giving net 50% loss of initial cells) [20]: > 100 µM
- TGI [20]: 12.7 µM
- GI50 [21]: 14.4 µM
- TGI [21]: 27.8 µM
- CC50 [21, 29]: 53.5 µM
- GI50 [22]: 2.54 µM
- LC50 (concentration giving net 50% loss of initial cells) [22]: 23.6 µM
- TGI [22]: 6.74 µM
- GI50 [23]: 9.45 µM
- TGI [23]: 21.2 µM
- CC50 [23, 29]: 46.1 µM
- GI50 [24]: 4.07 µM
- LC50 (concentration giving net 50% loss of initial cells) [24]: 41.8 µM
- TGI [24]: 16.1 µM
- GI50 [25]: 10.8 µM
- LC50 [25]: > 100 µM
- TGI [25]: 60.4 µM
- GI50 [26]: 1.83 µM
- TGI [26]: 4.43 µM
- CC50 [26, 29]: 14.1 µM
- growth at 10 µM [27]: 54%
- growth at 10 µM [28]: 49.1%
